# Data from ChEMBL document CHEMBL4689842, “EUbOPEN Chemogenomics Library wave 1” (2021).
# Values joined by “and” are separate entries in the source; they are usually repeats but may differ in a detail not shown here. Identical values can stand only once.
# Test system: Fibroblast
# Test: Multiplex assay against human fibroblast
# Type: toxicity, cell-based
# Details: 10 µM, compound concentration 10 uM
# Method in brief: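 Four dyes were applied at seeding to live cells: Hoechst33342, BioTracker Green Microtubule Cytoskeleton Dye, MitoTracker Red and Annexin V Alexa Fluor 680. Imaging after compound addition used a CQ1 microscope at 37°C and 5% CO2. CellPathfinder machine-learning gating then sorted cells into Hoechst high-intensity objects or normal cells, normal cells into healthy, pyknosed or fragmented nuclei, and pyknosed cells into mitotic or apoptotic, with tubulin, mitochondrial-mass and membrane-permeability phenotypes given as per cents of healthy-nucleus cells.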
compound,measurement,setting,value
CNCc1ccccc1-c1csc([C@@H](C)Nc2nc(C)nc3cc(OC)c(OC)cc23)c1 [BAY-293],Population Apoptotic (%),"12 h, replicate 1",45% and 52%
same,Population Fragmented Nuclei (%),"12 h, replicate 1",29% and 38%
same,Population Healthy Nuclei (%),"12 h, replicate 1",45% and 27%
same,Population Membrane Permeable-Phenotype (%),"12 h, replicate 1",11% and 24%
same,Population Mitotic Cells (%),"12 h, replicate 1",54% and 47%
same,Population Normal (%),"12 h, replicate 1",58% and 87%
same,Population Pyknosed Nuclei (%),"12 h, replicate 1",24% and 33%
same,Population Apoptotic (%),"12 h, replicate 2",83% and 66%
same,Population Fragmented Nuclei (%),"12 h, replicate 2",50% and 52%
same,Population Healthy Nuclei (%),"12 h, replicate 2",17% and 31%
same,Population Hoechst High Intensity Objects (%),"12 h, replicate 2",34% and 42%
same,Population Membrane Permeable-Phenotype (%),"12 h, replicate 2",20% and 8%
same,Population Mitotic Cells (%),"12 h, replicate 2",16% and 33%
same,Population Normal (%),"12 h, replicate 2",65% and 57%
same,Population Pyknosed Nuclei (%),"12 h, replicate 2",32% and 16%
same,Population Tubulin-Different-Phenotype (%),"12 h, replicate 2",50% and 30%
same,Population Apoptotic (%),"24 h, replicate 1",89% and 38%
same,Population Fragmented Nuclei (%),"24 h, replicate 1",36% and 23%
same,Population Hoechst High Intensity Objects (%),"24 h, replicate 1",16% and 40%
same,Population Membrane Permeable-Phenotype (%),"24 h, replicate 1",11% and 4%
same,Population Normal (%),"24 h, replicate 1",83% and 59%
same,Population Pyknosed Nuclei (%),"24 h, replicate 1",56% and 28%
same,Population Tubulin-Different-Phenotype (%),"24 h, replicate 1",22% and 14%
same,Population Apoptotic (%),"24 h, replicate 2",66% and 90%
same,Population Fragmented Nuclei (%),"24 h, replicate 2",52% and 60%
same,Population Hoechst High Intensity Objects (%),"24 h, replicate 2",44%
same,Population Normal (%),"24 h, replicate 2",55%
same,Population Pyknosed Nuclei (%),"24 h, replicate 2",10% and 27%
same,Population Tubulin-Different-Phenotype (%),"24 h, replicate 2",38% and 20%
